The values below come from ChEMBL document CHEMBL1137780, “Isocombretastatins a versus combretastatins a: the forgotten isoCA-4 isomer as a highly promising cytotoxic and antitubulin agent” (J Med Chem, 2009).

A word on the IC50: it is the concentration at which inhibition is half-maximal. The GI50 is the concentration giving 50% growth inhibition.

In experiment [1] the test system is HCT-116. Nature of the experiment: Cytotoxicity against human HCT116 cells after 72 hrs. The settings on record: HCT-116, 72 h. The class given is functional, cell-based. In a few lines:
(§1)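 Human tumour cell lines (H1299 non-small-cell lung carcinoma, HCT116 colon carcinoma) were exposed to the test drug for 72 h. IC50 is the concentration that reduced cell growth by 50%, taken as the average of three experiments.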

Experiment [2] concerns K562. Kind of experiment: Cytotoxicity against human K562 cells after 72 hrs. It is filed as functional, cell-based. The settings on record: K562, 72 h. In a few lines: (§2)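 Human K562 (chronic myelogenous leukemia) or MDA-MB231 (breast cancer) cells exposed to compound for 72 h; IC50 taken as concentration reducing cell growth by 50%, averaged over three experiments.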
The nature of experiment [3]: Cytotoxicity against human H1299 cells after 72 hrs. The class given is functional, cell-based. The settings on record: NCI-H1299, 72 h. In a few lines: as §1
Experiment [4] in a line: Inhibition of tubulin polymerization assessed as blockade of microtubule assembly.
In experiment [5] the test system is MDA-MB-231. Kind of experiment: Cytotoxicity against human MDA-MB-231 cells after 72 hrs. It is filed as functional, cell-based. To be noted: MDA-MB-231, 72 h. In a few lines: as §2
The subject of experiment [6] is P388. Kind of experiment: Cytotoxicity against mouse P388 cells. The class given is functional. The settings on record: read-out: ED50 (the source's name).
Experiment [7] has as its system HCT-116. Kind of experiment: Ratio of IC50 of drug to IC50 for combretastatin CA-4 against human HCT116 cells. It is filed as functional.
The subject of experiment [8] is NCI-H460. Kind of experiment: Cytotoxicity against human H460 cells. The class given is functional, cell-based.
Experiment [9] has as its system NCI-H460. Kind of experiment: Ratio of IC50 of drug to IC50 for combretastatin CA-4 against human H460 cells. The class given is functional.
A short description of experiment [10]: Cytotoxicity against human NCI60 cells. The class given is functional.
Experiment [11] deals with Colon 26. Kind of experiment: Ratio of IC50 of drug to IC50 for combretastatin CA-4 against mouse Colon 26 cells. The class given is functional.
For experiment [12], the system named is K562. Nature of the experiment: Cell cycle arrest in human K562 cells assessed as decrease in G1 phase accumulation after 24 hrs. It is filed as functional, cell-based. In a few lines:
(§3)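 K562 leukemia cells cultured 24 h with increasing concentrations of test agent; DNA content measured by propidium iodide staining and flow cytometry to give cell-cycle phase distribution (G1, S, G2/M).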

Experiment [13] has as its system K562. Nature of the experiment: Cell cycle arrest in human K562 cells assessed as decrease in S phase accumulation after 24 hrs. The class given is functional, cell-based. In a few lines: as §3
Experiment [14] concerns K562. Kind of experiment: Cell cycle arrest in human K562 cells assessed as increase in G2/M phase accumulation after 24 hrs. It is filed as functional, cell-based. Put shortly: as §3

Activity calls are given as the source filed them. No cut-off for these calls is given here.

Turning to `COc1cc2c(c(OC)c1OC)-c1ccc(OC)c(=O)cc1[C@@H](NC(C)=O)CC2` [COLCHICINE], the IC50 in [1] is 32 nM; in experiment [2] it was 29 nM; in [3], 30 nM; in experiment [4] (read-out: IC50), 2100 nM; in [5], 26 nM.
In the case of `COc1ccc(/C=C\c2cc(O)c(OC)c(OC)c2)cc1O`, the EC50 in [6] is 26 nM.
On to `C=C(c1ccc(OC)c(O)c1)c1cc(OC)c2c(c1)OCO2`, for which the IC50 came to 38 nM in experiment [1]; 38 nM in experiment [2]; 32 nM in [3]; 3400 nM in experiment [4] (read-out: IC50); 48 nM in [5].
Turning to `C=C(c1ccc(OC)c(O)c1)c1cc(O)c(OC)c(OC)c1`, the 50% inhibitory concentration (IC50) was 34 nM in experiment [1]; 52 nM in experiment [2]; 25 nM in experiment [3]; 5000 nM in experiment [4] (read-out: IC50); 8 nM in [5].
With `COc1ccc(C(=C(F)F)c2cc(OC)c(OC)c(OC)c2)cc1O`, the “Ratio IC50” value in experiment [7] is 2.6. Also, in experiment [8], the outcome was Active. The IC50 in experiment [4] (read-out: IC50) turned out to be 2500 nM.
For the compound `COc1ccc(/C(F)=C(/F)c2cc(OC)c(OC)c(OC)c2)cc1O`, the “Ratio IC50” value in experiment [9] worked out at 1.6. Besides, in experiment [8], the outcome was Active.
In the case of `C=C(c1ccc(OC)c(OC)c1)c1cc(O)c(OC)c(OC)c1`, the 50% inhibitory concentration (IC50) in experiment [1] was 2800 nM; in experiment [2], 3100 nM; in experiment [3] it was 5000 nM; in [4] it was “Not Active”; in [5], 3000 nM.
With `COc1ccc(/C=C\c2cc(O)c(OC)c(OC)c2)cc1OC`, the EC50 in [6] amounted to 900 nM.
In the case of `COc1ccc(/C(=C/C#N)c2cc(OC)c(OC)c(OC)c2)cc1O` (mixture of isomers), the IC50 in experiment [1] came out at 3 nM; in experiment [4] (read-out: IC50), 4300 nM. Moreover, the “Ratio IC50” value in [7] is reported as 1.3.
Take `COc1ccc(C(=O)c2cc(OC)c(OC)c(OC)c2)cc1O` [PHENSTATIN]: the half-inhibitory concentration (IC50) in [1] was found to be 33 nM; in experiment [2], 41 nM; in experiment [3], 21 nM; in [4] (read-out: IC50), 2000 nM; in experiment [5], 28 nM.
In the case of `COc1ccc(/C=C\c2cc(OC)c(OC)c(OC)c2)cc1O` [COMBRETASTATIN A4], the half-maximal inhibitory concentration (IC50) in experiment [1] was found to be 2.3 nM; in experiment [2] it was 3.6 nM; in experiment [3], 5 nM; in [5], 3 nM. Moreover, the 50% growth inhibitory concentration (GI50) in experiment [10] was found to be 3.2 nM.
In experiment [10], `COc1ccc(/C=C\c2cc(OC)c3c(c2)OCO3)cc1O` [Combretastatin A-2] displayed a GI50 of 31.6 nM.
As to `COc1ccc(/C=C(/C#N)c2cc(OC)c(OC)c(OC)c2)cc1O`, in experiment [11], the “Ratio IC50” value came to 1.3.
Consider `C=C(c1ccc(OC)c(O)c1)c1cc(OC)c(OC)c(OC)c1`, for which the 50% inhibitory concentration (IC50) in [1] was found to be 2.5 nM; in experiment [2] it was 5 nM; in experiment [3] it was 5 nM; in experiment [4] (read-out: IC50), 2200 nM; in experiment [5] it was 4 nM. For the same compound, the outcome in [12] and in [13] was Active. In addition, the Activity result in experiment [14] was “Dose-dependent effect”.
In experiment [10], `COc1ccc(/C=C\c2cc(OC)c(OC)c(OC)c2)c(O)c1O` [COMBRETASTATIN A-1] returned a concentration for 50% growth inhibition (GI50) of 16.2 nM.
Consider `C=C(c1cc(OC)c(OC)c(OC)c1)c1ccc(OC)c(O)c1O`, for which the half-maximal inhibitory concentration (IC50) in [1] is 850 nM; in experiment [2] it was 750 nM; in experiment [3], 2000 nM; in experiment [4] (read-out: IC50), 2100 nM; in experiment [5], 820 nM.
